# Published values pooled from the literature.
# Each line is one published result; the experiments were not run side by side.
# Target: Serine/threonine-protein kinase Nek6 (NEK6, Homo sapiens, UniProt Q9HC98)
# Observed: enzyme activity
# Mode: inhibitor
SMILES,test,conditions,remaining activity
CCN(CC)CCNC(=O)c1c(C)[nH]c(/C=C2\C(=O)Nc3ccc(F)cc32)c1C,,1 µM,103%
O=C(Nc1cnn(-c2csc(C(=O)NC3COC3)c2)c1)Nc1ccccc1Cl,,5 µM,99.6%
Cc1ccc(C(=O)Nc2ccc(CN3CCN(C)CC3)c(C(F)(F)F)c2)cc1C#Cc1cnc2cccnn12,,23.5 nM,100%
O=C(Nc1cnn(-c2csc(C(=O)NC3COC3)c2)c1)Nc1c(F)cccc1Cl,,5 µM,86.8%
Cn1c(=O)n(-c2ccc(C(C)(C)C#N)cc2)c2c3cc(-c4cnc5ccccc5c4)ccc3ncc21,,10 µM,95%
CC(C)(O)[C@H]1CC[C@H](Nc2ccc3ncc(-c4cccc(C(F)(F)F)c4)n3n2)CC1,,1 µM,99.7%
CCN(CC)c1ccc(C2=NNC(=O)CC2C)cc1[N+](=O)[O-] (stereo not drawn),,10 µM,93%
CC(C)(C)C(=O)c1sc(NC2CCCCC2)nc1N,,10 µM,100%
COc1cc(Nc2cnc(C#N)c(O[C@H](C)CN(C)C)n2)ncc1-c1cnn(C)c1,radiometric,1 µM,97%
Cc1cnc(NC2CCOCC2)nc1-n1cnc(C(=O)NC(CN)c2cc(F)cc(Cl)c2)c1 (stereo not drawn),radiometric,1 µM,55%
CC(C)(C)c1nc2c(s1)c1nc(N)ncc1c1ccc(NS(=O)(=O)c3c(F)cccc3F)c(F)c12,radiometric,1 µM,96%
Cc1[nH]c(/C=C2\C(=O)Nc3ccc(F)cc32)c(C)c1C(=O)N[C@H]1CCN(C(=O)N(C)C)C1,,0.1 µM,131%
